The values below come from ChEMBL document CHEMBL4138140, “Discovery of Mechanism-Based Inactivators for Human Pancreatic Carboxypeptidase A from a Focused Synthetic Library” (ACS Med Chem Lett, 2017).

The target of assay [1] is T1, Carboxypeptidase A1 (Bos taurus, UniProt P00730).
T1 sequence (P00730 whole entry): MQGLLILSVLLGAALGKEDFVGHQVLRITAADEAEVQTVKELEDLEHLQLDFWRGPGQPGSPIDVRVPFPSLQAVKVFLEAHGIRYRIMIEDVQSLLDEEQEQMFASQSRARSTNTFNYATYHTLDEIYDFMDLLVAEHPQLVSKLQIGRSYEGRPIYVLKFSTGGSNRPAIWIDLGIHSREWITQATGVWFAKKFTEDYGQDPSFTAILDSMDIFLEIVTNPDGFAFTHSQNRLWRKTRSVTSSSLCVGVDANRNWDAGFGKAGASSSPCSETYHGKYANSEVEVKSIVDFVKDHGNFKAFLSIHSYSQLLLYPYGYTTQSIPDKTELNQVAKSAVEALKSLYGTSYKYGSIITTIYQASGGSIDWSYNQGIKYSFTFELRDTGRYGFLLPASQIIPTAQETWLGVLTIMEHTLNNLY
Briefly: Inhibition of bovine carboxypeptidase A using N-(4-methoxyphenylazoformyl)-Phe-OH as substrate preincubated for 3 hrs followed by susbtrate addition measured for 15 mins at 30 secs interval. The gist of the method:
(§1)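 Compound was pre-incubated with enzyme before the activity assay, either briefly (2 min) or long (3 h), to test for time-dependent inhibition.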

In assay [2] the target is T1, Carboxypeptidase A1. Briefly: Inhibition of bovine carboxypeptidase A using N-(4-methoxyphenylazoformyl)-Phe-OH as substrate preincubated for 2 mins followed by susbtrate addition measured for 15 mins at 30 secs interval. The gist of the method:
as §1

The target of assay [3] is T2, Carboxypeptidase A1 (Homo sapiens) (UniProt P15085).
T2 sequence (whole entry): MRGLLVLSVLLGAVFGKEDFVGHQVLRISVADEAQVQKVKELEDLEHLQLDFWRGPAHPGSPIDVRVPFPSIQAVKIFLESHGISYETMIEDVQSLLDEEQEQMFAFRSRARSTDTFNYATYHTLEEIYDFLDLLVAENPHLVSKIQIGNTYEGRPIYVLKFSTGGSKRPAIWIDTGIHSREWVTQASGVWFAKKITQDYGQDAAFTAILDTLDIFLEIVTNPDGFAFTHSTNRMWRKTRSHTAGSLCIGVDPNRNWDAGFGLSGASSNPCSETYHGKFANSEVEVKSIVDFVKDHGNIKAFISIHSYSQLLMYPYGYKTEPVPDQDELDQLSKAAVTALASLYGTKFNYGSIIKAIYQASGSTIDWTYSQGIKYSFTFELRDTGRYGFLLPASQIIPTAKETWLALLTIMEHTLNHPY
Briefly: (§2) Irreversible inhibition of recombinant human carboxypeptidase A1 expressed in Pichia pastoris using N-(4-methoxyphenylazoformyl)-Phe-OH as substrate measured for 600 secs by double reciprocal plot analysis.

Assay [4] concerns the target T3, Carboxypeptidase A1 (Homo sapiens, UniProt P15085).
T3 sequence (P15085 whole entry): T2 sequence (whole entry)
The assay is described as §2. Conditions: read-out: Ki(app).

The IC50 is the concentration at which inhibition is half-maximal. A high value points to weaker potency.

Each structure is given as a SMILES string.

Regarding `CCC[C@H](C(=O)O)[C@@H]1CO1` (racemic), the IC50 was determined as 1.13 µM in assay [1] and 115 µM in assay [2].
For `CC(C)C[C@H](C(=O)O)[C@H]1CS1` (racemic), in assay [1], the IC50 was 31.9 µM.
Take `O=C(O)[C@@H](CC1CCC1)[C@@H]1CO1` (racemic): the results for the concentration for half-maximal inhibition (IC50) in assay [1] and in assay [2] were 1.13 µM and 57.9 µM, respectively.
Consider `CC(C)C[C@H](C(=O)O)[C@H]1CO1` (racemic), for which the half-inhibitory concentration (IC50) in assay [1] was determined as 0.57 µM.
Take `O=C(O)[C@@H](Cc1ccc(I)cc1)[C@@H]1CO1` (racemic): the IC50 in assay [1] was determined as 1.04 µM; in assay [2] it was 48.3 µM. For the same compound, the Kinact in assay [3] was determined as 0.6 min⁻¹. In addition, the Ki in assay [4] came out at 413 µM.
On to `O=C(O)[C@@H](CCc1ccccc1)[C@@H]1CS1` (racemic), for which, in assay [1], half-maximal inhibition (IC50) was put at 16.4 µM.
For `O=C(O)[C@@H](CC1CC1)[C@H]1CS1` (racemic), the 50% inhibitory concentration (IC50) turned out to be 1.8 µM in assay [1] and 174 µM in assay [2].
In the case of `CC(C)C[C@H](C(=O)O)[C@@H]1CS1` (racemic), the IC50 in assay [1] was 0.26 µM; in assay [2], 14 µM. Moreover, in assay [3], the Kinact worked out at 0.52 min⁻¹. Further, the Ki in assay [4] turned out to be 56 µM.
For `O=C(O)[C@@H](Cc1ccc(F)cc1)[C@@H]1CO1` (racemic), in that order: 0.51 µM, 21.9 µM, 0.71 min⁻¹ and 238 µM.
Regarding `O=C(O)[C@@H](CC1CCC1)[C@H]1CS1` (racemic), the IC50 in assay [1] worked out at 0.97 µM; in assay [2] it was 60 µM.
As for `CCC[C@H](C(=O)O)[C@@H]1CS1` (racemic), the IC50 in assay [1] was found to be 0.6 µM; in assay [2], 31.9 µM. Also, the Kinact in assay [3] stood at 0.82 min⁻¹. Moreover, the Ki in assay [4] worked out at 294 µM.
`O=C(O)[C@@H](Cc1ccc(I)cc1)[C@H]1CS1` (racemic): the IC50 in assay [1] stood at 0.96 µM; in assay [2], 46.3 µM. For the same compound, the Kinact in assay [3] was determined as 0.69 min⁻¹. Besides, in assay [4], the Ki was found to be 289 µM.
For the compound `CC(C)C[C@H](C(=O)O)[C@@H]1CO1` (racemic), in assay [1], inhibition was half-maximal at 33.1 µM (IC50).
Same read-out and setting: with `O=C(O)[C@@H](CCc1ccccc1)[C@@H]1CO1` (racemic) the figure was 8.25 µM.
As to `O=C(O)[C@@H](Cc1ccc(F)cc1)[C@H]1CS1` (racemic), the IC50 in assay [1] was determined as 0.47 µM; in assay [2], 18.7 µM. Also, in assay [3], the Kinact was 0.47 min⁻¹. Further, in assay [4], the Ki worked out at 60.4 µM.
Consider `O=C(O)[C@@H](CC1CC1)[C@@H]1CO1` (racemic), for which the IC50 in assay [1] came to 11.2 µM; in assay [2], 276 µM.
